In the library only some 2% were active in any assay of this set; here they are far more common.
CDK5 inh – inhibitors of human CDK5/p35 kinase, primary screen, biochemical, single concentration; Recombinant CDK5/p35, ADP-Glo luminescence, 60 min; AID 488839, 2010; 0.01% of 330,000 active; inhibition, % at 10 µM;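 active means highest replicate inhibition of at least 50% and at least 75% of replicates reaching 50%; inconclusive means only one of the two criteria met; inactive means both criteria failed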
CAL PDZ FP-1 – CAL PDZ peptide-binding inhibitors, primary screen, biochemical, fluorescence polarization, Cer-tagged CAL PDZ, HTS | Golgi-associated PDZ and coiled-coil motif-containing protein (Homo sapiens), Q9HD26 | purified CAL PDZ, TMR-peptide fluorescence polarization, 1 h | inhibition, % at 20 µM | 0.02% of 330,000 active;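 active means highest replicate inhibition of at least 40%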
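Test system: tagged CAL PDZ domain / Buffer or medium: sodium phosphate/NaCl buffer pH 7.4 with TCEP, IgG, Thesit / Reagent: TMR-labelled reporter peptide T*-PRC34 bound in PDZ groove / Compound dosing: single point, 20 µM / Schedule: 1 h incubation at room temperature before polarization reading / Technique: fluorescence polarization (mP) / Benchmarks: unlabelled peptide, DMSO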
S100A4 inh HTS – inhibitors of S100A4-myosin IIA peptide binding, primary screen, biochemical, fluorescence polarization, TAMRA-MyoIIA peptide; Protein S100-A4 (Homo sapiens), P26447; inhibition, % at 10.7 µM; 0.14% of 360,000 active; AID 652163, 2013;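 active means mean inhibition of at least 70% across replicates, with every replicate also reaching that level; inconclusive means mean inhibition reaches 70% but some replicates fall short; inactive means mean inhibition below 70%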
Target sequence (P26447 whole entry, looked up): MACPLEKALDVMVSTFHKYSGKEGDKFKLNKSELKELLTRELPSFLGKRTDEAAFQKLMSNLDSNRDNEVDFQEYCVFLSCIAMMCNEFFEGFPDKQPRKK
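Material: human S100A4 monomer with TAMRA-labelled myosin IIA peptide; buffer or medium: HEPES pH 7.2 with CaCl2, KCl, NaCl, DTT, Triton; compound dosing: one concentration per compound; schedule: 5 min incubation before reading; benchmarks: neutral control DMSO, positive control TFP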
Statin myotox sup – suppressors of statin myotoxicity in C2C12 myotubes, primary screen, cell-based, single point, plate reader; rescue of ATP level, % at 7.49 µM; 0.78% of 330,000 active; AID 602340, 2012; C2C12 myotubes + simvastatin, ATP luminescence, 48 h; scaled: DMSO 0, geranylgeraniol control 100;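 active means mean ATP rescue above about 67%, or every replicate alone reaching that limit, limit read from the data, passing the limit was not always enough; inconclusive means no clear call, values can overlap the other calls; inactive means mean under the limit and some replicate under it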;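 further: myotubes were challenged with 10 µM simvastatin during compound exposure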
CAL PDZ FP-2 – untagged CAL PDZ binding inhibitors, primary screen, biochemical, fluorescence polarization, HTS; Golgi-associated PDZ and coiled-coil motif-containing protein (Homo sapiens), Q9HD26; purified CAL PDZ, TMR-peptide fluorescence polarization, 1 h; inhibition, % at 24.9 µM; 0.92% of 300,000 active;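 active means mean inhibition of at least 30% with at least half of replicates also reaching 30%; inconclusive means no clear call, values can overlap the other calls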
dFosB activator – activators of delta FosB homodimer, primary screen, biochemical, fluorescence polarization, TAMRA-CDK5 oligo, single point; Protein FosB (Mus musculus), P13346; purified delta FosB; percent of positive-control signal above neutral wells; activation, % at 25 µM; 0.99% of 340,000 active; AID 493131, 2011;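 active means mean activation above about 17%, with every replicate also reaching it, limit read from the data, passing the limit was not always enough; inconclusive means only one of the two conditions met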
Target sequence (P13346 whole entry, looked up): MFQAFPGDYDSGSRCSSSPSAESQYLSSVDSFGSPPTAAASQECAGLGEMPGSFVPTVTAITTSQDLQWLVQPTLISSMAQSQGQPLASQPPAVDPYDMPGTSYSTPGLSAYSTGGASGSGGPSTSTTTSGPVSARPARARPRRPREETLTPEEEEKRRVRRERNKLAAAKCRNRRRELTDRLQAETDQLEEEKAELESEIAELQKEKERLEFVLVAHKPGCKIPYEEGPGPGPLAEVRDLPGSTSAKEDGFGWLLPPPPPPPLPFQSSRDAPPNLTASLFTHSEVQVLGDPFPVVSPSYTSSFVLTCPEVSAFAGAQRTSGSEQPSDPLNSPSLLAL
Of the large screens only hits and unclear results are named; the others gave an inactive call.

CCC(=O)N1CCc2cc(S(=O)(=O)CCC(=O)NCc3ccc(C)cc3)ccc21	none (no result: CAL PDZ FP-2)
COc1ccc(NC(=O)CN2CCCN(S(=O)(=O)c3ccc(F)cc3)CC2)c(OC)c1	Statin myotox sup 94
COc1ccc(CC(=O)NNC(=O)[C@@H]2CCCC[C@@H]2C(=O)O)cc1	none
O=C(Nc1ccc(N2CCN(C(=O)c3ccco3)CC2)cc1)c1cc(Br)ccc1Cl	CAL PDZ FP-2 48.8
O=C(NC1=C(Nc2ccc(F)cc2)C(=O)c2ccccc2C1=O)c1ccc(Cl)cc1	CAL PDZ FP-2 70 (no result: S100A4 inh HTS, Statin myotox sup)
O=C(Nc1ccc(S(=O)(=O)N2CCC(C(=O)NC3CCCCC3)CC2)cc1)c1ccco1	Statin myotox sup 179 (no result: S100A4 inh HTS)
O=C(/C=C/c1cccc2ccccc12)N1CCOCC1	CAL PDZ FP-2 49 (no result: Statin myotox sup)
Fc1ccc(C2CC(c3ccc(F)cc3)n3ncnc3N2)cc1 (stereo not given)	none (no result: S100A4 inh HTS)
N#Cc1cc2c(nc1SCC(=O)N1CCCCC1)CCCCC2	Statin myotox sup 117 (no result: S100A4 inh HTS)
Cc1onc(-c2ccc(Cl)cc2Cl)c1-c1csc(N/N=C/c2ccccc2)n1	CAL PDZ FP-2 54
CCOC(=O)C1=C(C)C(c2ccccc2O)NC(=O)N1 (stereo not given)	Statin myotox sup 86.6 (no result: S100A4 inh HTS)
CN1/C(=C\C=C(/C#N)C(=O)Nc2ccc(Cl)cc2)C(C)(C)c2ccccc21	none (no result: S100A4 inh HTS, Statin myotox sup)
Cc1cccc(N2CCN(C(=O)CNC(=O)c3cccc([N+](=O)[O-])c3)CC2)c1C	none
Cc1ccc(-c2cc(C(F)F)n3ncc(C(=O)Nc4c(C)nn(Cc5ccccc5Cl)c4C)c3n2)cc1	Statin myotox sup 80 (no result: S100A4 inh HTS)
COc1cc(/C=C2\SC(=S)N(CC(=O)Nc3ccc(O)cc3)C2=O)cc(OC)c1OC	dFosB activator 18
Cc1ccc(NC(=O)CN(C)CC(=O)Nc2c(C)cccc2C)c(Br)c1	Statin myotox sup 97 (no result: S100A4 inh HTS)
O=C(C1CCOCC1)N1CC(=O)N2[C@H](C1)[C@@H](c1ccc(-c3ccccc3F)cc1)[C@@H]2CO	none (no result: CDK5 inh, CAL PDZ FP-1, Statin myotox sup, CAL PDZ FP-2, dFosB activator)
CCOc1ccc(OCC(=O)Nc2ccc(N3CCCCC3)cc2)cc1	none
Cc1cccc2cc(COC(=O)c3cccnc3)c(=O)[nH]c12	Statin myotox sup 102 (no result: S100A4 inh HTS)
Cc1ccc(C(=O)C(C)OC(=O)C2=COCCO2)cc1C (stereo not given)	none (no result: S100A4 inh HTS)
CC(NC(=O)c1ccc(CS(C)(=O)=O)cc1)c1ccc(-n2ccnc2)cc1 (stereo not given)	none
O=C(Nc1ccc2c(c1)OCO2)C1CC(c2cccc(Br)c2)=NO1 (stereo not given)	CAL PDZ FP-2 42 (no result: CAL PDZ FP-1)
CC1Oc2ccccc2C=C1/C=N/NC(=O)[C@@H](C)NC(=O)OC(C)(C)C (stereo not given in full)	none (no result: Statin myotox sup)
COc1ccc(NS(=O)(=O)c2cccc(C(=O)NCC(c3ccco3)N3CCCCC3)c2)cc1 (stereo not given)	none
CCCC(=O)Nc1ccc2c(c1)OC[C@@H](C)NC[C@H](C)[C@@H](OC)CN(C)C2=O	none (no result: CDK5 inh, CAL PDZ FP-1, CAL PDZ FP-2, dFosB activator)
O=C(O)c1cccc2c1C(=O)c1ccc(N3CCCCC3)cc1S2(=O)=O	none
COc1ccccc1-c1n[nH]nc1C1=CC(=O)C[C@H](c2ccc(F)cc2)C1	none (no result: CDK5 inh, CAL PDZ FP-1, CAL PDZ FP-2, dFosB activator)
CC(C)CC#Cc1ccc2c(c1)O[C@@H](CN(C)C(=O)c1cccnc1)[C@H](C)CN([C@H](C)CO)S2(=O)=O	none (no result: CDK5 inh, CAL PDZ FP-1, CAL PDZ FP-2, dFosB activator)
CCc1noc(C)c1C(=O)N1CCN(S(=O)(=O)c2cccs2)CC1	CAL PDZ FP-2 50
COC(=O)c1sc(N)nc1C(C)(C)C	none (no result: S100A4 inh HTS)
CC(NC(=O)c1ccc(Br)o1)c1ccc(-n2ccnc2)cc1 (stereo not given)	CAL PDZ FP-2 35 (no result: Statin myotox sup)
COc1ccc(/C=C(\C#N)C(=O)NCC(c2ccc(F)cc2)N2CCOCC2)cc1 (stereo not given)	CAL PDZ FP-2 77.5
O=C(Nc1ccc(S(=O)(=O)N2CCCCC2)cc1)c1ccco1	none
c1ccc(Nc2nc(Nc3ccccc3)nc(N3CCNCC3)n2)cc1	none
O=C(NCCCc1ccncc1)C1CCC(=O)N(Cc2ccc(Cl)cc2)C1 (stereo not given)	CAL PDZ FP-2 72
C(=NN=C(NN=Cc1cccs1)NN=Cc1cccs1)c1cccs1	dFosB activator 21
COc1ccc2[nH]cc(C(=O)CNc3nc(C)cs3)c2c1	Statin myotox sup 125 (no result: S100A4 inh HTS, CAL PDZ FP-2)
C[C@H]1CN([C@@H](C)CO)C(=O)c2cccc(NC(=O)C3CCOCC3)c2O[C@@H]1CN(C)C(=O)Nc1ccc2c(c1)OCO2	none (no result: CDK5 inh, CAL PDZ FP-1, S100A4 inh HTS, CAL PDZ FP-2, dFosB activator)
O=c1[nH]c2cc([N+](=O)[O-])ccc2c2ccccc12	none (no result: Statin myotox sup)
CCOC(=O)c1cc2nc(OCC)nc(OCC)c2[nH]1	CAL PDZ FP-2 41
CN1C[C@@H]2C(c3ccc(Cl)nc3)C3(c4cccnc4)CC2(C3)[C@H]1c1ccccc1 (stereo not given in full)	none
C/C(=N\NC(=O)c1cc(C)nc2ccccc12)c1ccc([N+](=O)[O-])cc1	none
Cc1[nH]c2ccccc2c1C(=O)C(=O)NCCc1c[nH]c2ccccc12	none (no result: CAL PDZ FP-2)
CCCC(=O)Nc1ccc(NC(=S)NC(=O)c2cccs2)cc1	none (no result: Statin myotox sup)
C=CCn1c(COc2cccc(C)c2)nnc1SCC(=O)c1c(N)n(C)c(=O)n(C)c1=O	none
CCCOc1ccc(C(=O)CCC(=O)OCC(=O)N(C)c2c(N)n(Cc3ccccc3)c(=O)[nH]c2=O)cc1	CAL PDZ FP-2 38
CCCN(CCC)Cc1c(C(=O)N/N=C/C(C)=C\c2ccco2)nnn1-c1nonc1N	CAL PDZ FP-2 66
CCOc1cc(S(=O)(=O)N2CCCC2)ccc1Cl	none
O=C(Oc1c(CN2CCOCC2)cc(Cl)c2cccnc12)c1ccccc1	CAL PDZ FP-2 47
CCn1ccnc1CN1CCc2c([nH]c3ccccc23)C1C(C)(C)C (stereo not given)	CAL PDZ FP-2 80
O=C(OCC(=O)N1CCc2ccccc2C1)c1cccnc1Cl	CAL PDZ FP-2 71
Cn1c(=O)c(/C(N)=N/OC(=O)c2ccccc2)cn(-c2ccccc2)c1=O	none
O=C(NN=Cc1ccc2c(c1)OCO2)c1ccccc1	none
CCc1cc[n+](-c2nc([O-])sc2C=O)cc1	Statin myotox sup 108.1 (no result: S100A4 inh HTS, CAL PDZ FP-2)
Fc1cccc2sc(N3CCOCC3)nc12	none (no result: S100A4 inh HTS)
CC(=O)c1cccc(NC(=O)CCNC(=O)c2cccc(C)c2)c1	CAL PDZ FP-2 71
Cc1ccc(S(=O)(=O)NCCC(=O)NC(C)CCc2ccccc2)cc1 (stereo not given)	CAL PDZ FP-2 71
CN1CCN(C(=O)/C=C/c2ccc(Cl)cc2)CC1	Statin myotox sup 110

Screening results (PubChem)
